# In publication PMC8686831 (Molecular pharmaceutics, 2021):
# How the values were obtained:
# [1] = system: healthy athymic nude mice; test: ^127I-PARPi toxicity study in healthy mice; assay type: in vivo; settings: 2.05 mg/kg intravenously
# [2] = system: HCT116 p53^−/− subcutaneous xenograft tumors; test: Survival study in subcutaneous xenograft mice; assay type: in vivo, athymic nude mice
# How it was run: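 Nude mice carried s.c. HCT116 p53+/+ or p53−/− xenografts (10^6 cells, 1:1 media/matrigel). At a mean tumor volume of 100 ± 10 mm3 they were randomized. Dosing was i.v. every 3–4 days for 5 cycles: approximately 74 MBq test compound in 100 μL 30% PEG300 vehicle, or vehicle alone. The p53−/− study added a stable-iodine analogue cohort (approx. 80 μg/kg). Weights were taken daily. Endpoints: distress, significant weight loss, tumor >800 mm3, or ulceration >5 mm.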
compound,measurement,setting,value
O=C(c1cccc([127I])c1)N1CCN(C(=O)c2cc(Cc3n[nH]c(=O)c4ccccc34)ccc2F)CC1 [^127I-PARPi],Toxicity (immunohistochemical and blood chemistry analysis),[1]; healthy mice,no toxicity was observed
same,"Markers associated with liver toxicity (ALP, ALT, AST)",[1]; vs. vehicle,no significant variation compared to vehicle cohorts
same,Effect on overall / median survival compared to vehicle,[2],No significant increase in median survival
same,Improvement of median survival compared to vehicle control group,[2],+26%
same,Median survival (weeks),"[2]; i.v., ^123I-MAPi 74 MBq or ^127I-PARPi approx. 80 μg/kg, every 3–4 days, 5 cycles",3.071 weeks
